Measured values gathered from unrelated publications.
Target: NUAK family SNF1-like kinase 1 (NUAK1, Homo sapiens, UniProt O60285)
Residues used in one study (O60285 1-661): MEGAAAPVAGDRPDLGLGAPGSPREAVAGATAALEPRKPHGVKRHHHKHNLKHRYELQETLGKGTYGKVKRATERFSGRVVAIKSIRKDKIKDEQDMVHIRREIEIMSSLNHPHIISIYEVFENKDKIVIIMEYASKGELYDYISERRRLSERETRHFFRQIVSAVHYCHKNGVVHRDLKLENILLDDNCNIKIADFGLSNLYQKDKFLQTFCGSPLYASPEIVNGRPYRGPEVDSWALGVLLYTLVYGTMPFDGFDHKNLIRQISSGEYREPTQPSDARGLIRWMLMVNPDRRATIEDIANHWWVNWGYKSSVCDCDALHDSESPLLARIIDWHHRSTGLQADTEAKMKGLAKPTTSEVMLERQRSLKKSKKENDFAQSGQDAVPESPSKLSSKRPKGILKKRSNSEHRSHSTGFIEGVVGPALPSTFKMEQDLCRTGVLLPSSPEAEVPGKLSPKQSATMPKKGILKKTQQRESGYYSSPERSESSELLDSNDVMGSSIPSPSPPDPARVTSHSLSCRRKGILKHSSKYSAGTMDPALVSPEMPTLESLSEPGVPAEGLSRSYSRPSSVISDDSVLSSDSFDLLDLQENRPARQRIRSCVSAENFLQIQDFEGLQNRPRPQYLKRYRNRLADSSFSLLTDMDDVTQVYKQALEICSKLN

`COc1cc(-c2cn(C3CCc4c(F)cccc4N(CC(F)(F)F)C3=O)nn2)ccc1-n1cnc(C)c1` (stereo not shown) has a remaining binding of 100% (cell-free assay, competition with immobilised ligand; 1 µM).
`COc1cc(/C=C/C(=O)CC(=O)/C=C/c2ccc(O)c(OC)c2)ccc1O` gave an activity vs control of 55% (enzyme activity, inhibitor; 1 µM).
For `NS(=O)(=O)c1ccc(CNc2nc(Nc3cccc(CN4CCOCC4)c3)ncc2Br)cc1`, the remaining activity was 23% (enzyme activity, inhibitor, radiometric; 1 µM).
`CN(C)C(=O)Cn1cc(-c2nc(C3(c4ccc(-c5cnc(N)nc5)cc4)CC3)no2)cn1` has a remaining binding of 82% (cell-free assay, competition with immobilised ligand; 1 µM).
`CN(C)C1CCN(CC#Cc2nn(C3CCCC3)c3nc(NCc4ccccc4)ncc23)C1` (stereo not shown) has an inhibition of 48% (enzyme activity, inhibitor, FRET; 10 µM).
With `NS(=O)(=O)c1ccc(CNc2ccnc(Nc3cccc(CN4CCOCC4)c3)n2)cc1` the remaining activity was 79% (enzyme activity, inhibitor, radiometric; 1 µM).
`Cc1ccc(Nc2nccc(N(C)c3ccc4c(C)n(C)nc4c3)n2)cc1S(N)(=O)=O` gave an inhibition of 14% (enzyme activity, inhibitor; 0.3 µM).
With `Nc1ncnc2occ(-c3ccc(NC(=O)Nc4cc(C(F)(F)F)ccc4F)cc3)c12` the remaining signal was 70% (cell-free assay, inhibitor; 20 µM).
`O=C(NCCCNc1ccnc(Nc2cccc(NC(=O)N3CCCC3)c2)n1)C1CCC1` gave a remaining activity of 87% (enzyme activity, inhibitor, radiometric; 1 µM).
For `CNC(=O)c1cc(Oc2ccc(NC(=O)Nc3ccc(Cl)c(C(F)(F)F)c3)cc2)ccn1`, the inhibition was 2% (enzyme activity, inhibitor; 10 µM).
With `CN1CCc2cc(Nc3ncc(C4CC4)c(NCCCNC(=O)C4CCC4)n3)ccc2C1` the remaining activity was 6% (enzyme activity, inhibitor, radiometric; 1 µM).
With `CN([C@@H]1CCc2c(CC(=O)O)c3ccccc3n2C1)S(=O)(=O)c1ccc(F)cc1` the remaining binding was 100% (cell-free assay, competition with immobilised ligand; 1 µM).
`O=C1NC(=O)c2cc(Nc3ccc(F)cc3)c(Nc3ccc(F)cc3)cc21` has a remaining signal of 94% (cell-free assay; 0.5 µM).
For `CN(c1nccc(-c2cnn3ncccc23)n1)C1CC1`, the remaining signal was 93% (cell-free assay; 1 µM).
For `O=C(Nc1ccc(Oc2ccc(F)cc2)cc1)N1CCc2ncccc2[C@H]1c1ccc(F)cc1`, the remaining binding was 92% (cell-free assay, competition with immobilised ligand; 1 µM).
`c1cc(CN2CCOCC2)cc(Nc2nccc(NCCc3cnc[nH]3)n2)c1` gave a remaining activity of 14% (enzyme activity, inhibitor, radiometric; 1 µM).
`FC(F)c1nc2ccccc2n1-c1nc(N2CCOCC2)nc(N2CCOCC2)n1` has a remaining activity of 90% (enzyme activity, inhibitor; 10 µM).
`Cc1nn(CC(F)(F)F)cc1Nc1ncc(Br)c(NCCCNC(=O)C2CCC2)n1` has a remaining activity of 22% (enzyme activity, inhibitor, radiometric; 1 µM).
For `Cc1ccc(NC(=O)c2ccc(C)c(C(F)(F)F)c2)cc1C#Cc1nn(C2CCC(O)CC2)c2ncnc(N)c12` (stereo not shown), the remaining signal was 108% (cell-free assay; 10 µM).
With `CN(C(=O)c1ccccc1)c1cc(N(C)c2ccc3c(c2)CCc2ccc(C(=O)NCCN4CCOCC4)cc2C3=O)ccc1F` the remaining binding was 100% (cell-free assay, competition with immobilised ligand; 1 µM).
`Cc1cc(NC(=O)c2cccc3cc(-c4cccc5[nH]nc(N)c45)ccc23)ccc1F` gave an activity vs control of 100% (enzyme activity, inhibitor; 0.1 µM).
With `O=C(NCCCNc1nc(Nc2cccc(NC(=O)N3CCCC3)c2)ncc1Br)C1CCC1` the remaining activity was 0% (enzyme activity, inhibitor, radiometric; 1 µM).
With `CNC(=O)Nc1ccc2c(c1)CC[C@@]21OC(=O)N(CC(=O)N(Cc2ccc(F)cc2)[C@@H](C)C(F)(F)F)C1=O` the remaining binding was 94% (cell-free assay, competition with immobilised ligand; 1 µM).
With `N#CCCc1ccc2c(c1)-c1[nH]c3ccc([N+](=O)[O-])cc3c1CC(=O)N2` the remaining signal was 14.1% (cell-free assay; 0.5 µM).
With `CO[C@H]1CC[C@H](CNc2ccc(S(=O)(=O)NC(=O)c3ccc(N4CCN(CC5=C(c6ccc(Cl)cc6)CC(C)(C)CC5)CC4)cc3Oc3cnc4[nH]ccc4c3)cc2[N+](=O)[O-])CC1` the remaining binding was 100% (cell-free assay, competition with immobilised ligand; 1 µM).
For `Cc1nn(CC(F)(F)F)cc1Nc1ncc(C2CC2)c(NCCc2c[nH]cn2)n1`, the remaining activity was 73% (enzyme activity, inhibitor, radiometric; 1 µM).
`COc1ccc2c(c1)O[C@@H](c1ccc(OC)c(OC)c1)C[C@H]2NC(=O)C1(c2ccc3c(c2)OC(F)(F)O3)CC1` gave a remaining binding of 86% (cell-free assay, competition with immobilised ligand; 1 µM).
With `O=C1Nc2ccc(Cl)cc2C1=Cc1cc(Cl)c(O)c(Cl)c1` the remaining signal was 72.5% (cell-free assay; 0.5 µM).
